Assay results: ChEMBL document CHEMBL1909621, “Synthesis and biological evaluation of novel nitrogen- and sulfur-containing hetero-1,4-naphthoquinones as potent antifungal and antibacterial agents” (2011)
In brackets after ≈: the same amount, converted by molar mass. Activity calls are given as the source filed them. No cut-off for these calls is given here.

Experiments:
Format in all cases: functional
Staphylococcus aureus [1] = assay: Antibacterial activity against Staphylococcus aureus 209-P at 0.5% after 24 hrs by diffusion technique
Yamadazyma tenuis [2] = assay: Antifungal activity against Candida tenuis VKM Y-70 at 0.1% after 48 to 72 hrs by diffusion technique
How it was run: (§1)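 Fungi. Disk diffusion: 10⁹ spores (cells)/1 mL inoculum. Incubated 48–72 h at 28–30 °C. Zone around disk measured, with a nystatin control disk. Serial dilution: compounds dissolved in DMSO and diluted into wort agar, then inoculated. Incubated at 30 °C for 24–72 h. MIC recorded.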

Yamadazyma tenuis [3] = assay: Antifungal activity against Candida tenuis VKM Y-70 at 0.5% after 48 to 72 hrs by diffusion technique; how it was run: as §1
Aspergillus niger [4] = assay: Antifungal activity against Aspergillus niger F-1119 after 24 to 72 hrs by serial dilution technique; how it was run: as §1
Escherichia coli [5] = assay: Antibacterial activity against Escherichia coli B-906 at 0.1% after 24 hrs by diffusion technique
Aspergillus niger [6] = assay: Antifungal activity against Aspergillus niger F-1119 at 0.5% after 48 to 72 hrs by diffusion technique; how it was run: as §1
Escherichia coli [7] = assay: Antibacterial activity against Escherichia coli B-906 at 0.5% after 24 hrs by diffusion technique
Staphylococcus aureus [8] = assay: Antibacterial activity against Staphylococcus aureus 209-P after 24 to 72 hrs by serial dilution technique
Yamadazyma tenuis [9] = assay: Antifungal activity against Candida tenuis VKM Y-70 after 24 to 72 hrs by serial dilution technique; how it was run: as §1
Escherichia coli [10] = assay: Antibacterial activity against Escherichia coli B-906 after 24 to 72 hrs by serial dilution technique
Mycobacterium [11] = assay: Antibacterial activity against Mycobacterium luteum b-917 after 24 to 72 hrs by serial dilution technique
Mycobacterium [12] = assay: Antibacterial activity against Mycobacterium luteum b-917 at 0.5% after 24 hrs by diffusion technique
Staphylococcus aureus [13] = assay: Antibacterial activity against Staphylococcus aureus 209-P at 0.1% after 24 hrs by diffusion technique
Aspergillus niger [14] = assay: Antifungal activity against Aspergillus niger F-1119 at 0.1% after 48 to 72 hrs by diffusion technique; how it was run: as §1
Mycobacterium [15] = assay: Antibacterial activity against Mycobacterium luteum b-917 at 0.1% after 24 hrs by diffusion technique

Row | SMILES | MIC (Yamadazyma tenuis [9]) | MIC (Aspergillus niger [4]) | MIC (Staphylococcus aureus [8]) | MIC (Mycobacterium [11]) | diameter of the inhibition zone (DIZ) (Staphylococcus aureus [1]) | diameter of the inhibition zone (DIZ) (Yamadazyma tenuis [2]) | diameter of the inhibition zone (DIZ) (Yamadazyma tenuis [3]) | inhibition (Aspergillus niger [4]) | diameter of the inhibition zone (DIZ) (Escherichia coli [5]) | diameter of the inhibition zone (DIZ) (Aspergillus niger [6]) | diameter of the inhibition zone (DIZ) (Escherichia coli [7]) | inhibition (Staphylococcus aureus [8]) | inhibition (Escherichia coli [10]) | inhibition (Mycobacterium [11]) | diameter of the inhibition zone (DIZ) (Mycobacterium [12]) | diameter of the inhibition zone (DIZ) (Staphylococcus aureus [13]) | diameter of the inhibition zone (DIZ) (Aspergillus niger [14]) | diameter of the inhibition zone (DIZ) (Mycobacterium [15])
1 | CCOC1=C(SCc2c(C)cc(C)cc2C)C(=O)c2ccccc2C1=O | 62.5 µg/mL (≈ 171 µM) |  |  |  | 0 mm | 0 mm | 0 mm | inactive | 0 mm | 0 mm | 0 mm | inactive | inactive | inactive | 0 mm | 0 mm | 0 mm | 0 mm
2 | O=C1C(Cl)=C(SCc2ccc(Cl)cc2)C(=O)c2ccccc21 | 15.6 µg/mL (≈ 44.7 µM) | 15.6 µg/mL (≈ 44.7 µM) |  | 500 µg/mL (≈ 1430 µM) | 7 mm | 10 mm | 14 mm |  | 0 mm | 7 mm | 0 mm | inactive | inactive |  | 0 mm | 0 mm | 0 mm | 0 mm

More lines, main results first:

Row | MIC (Yamadazyma tenuis [9]) | MIC (Aspergillus niger [4]) | MIC (Staphylococcus aureus [8]) | MIC (Mycobacterium [11]) | SMILES | diameter of the inhibition zone (DIZ) (Staphylococcus aureus [1]) | diameter of the inhibition zone (DIZ) (Yamadazyma tenuis [2]) | diameter of the inhibition zone (DIZ) (Yamadazyma tenuis [3]) | inhibition (Aspergillus niger [4]) | diameter of the inhibition zone (DIZ) (Escherichia coli [5]) | diameter of the inhibition zone (DIZ) (Aspergillus niger [6]) | diameter of the inhibition zone (DIZ) (Escherichia coli [7]) | inhibition (Staphylococcus aureus [8]) | inhibition (Escherichia coli [10]) | inhibition (Mycobacterium [11]) | diameter of the inhibition zone (DIZ) (Mycobacterium [12]) | diameter of the inhibition zone (DIZ) (Staphylococcus aureus [13]) | diameter of the inhibition zone (DIZ) (Aspergillus niger [14]) | diameter of the inhibition zone (DIZ) (Mycobacterium [15])
3 | 31.2 µg/mL (≈ 85 µM) |  |  |  | O=C1C(Cl)=C(SCCCCCCCCCO)C(=O)c2ccccc21 | 0 mm | 0 mm | 0 mm | inactive | 0 mm | 0 mm | 0 mm | inactive | inactive | inactive | 0 mm | 0 mm | 0 mm | 0 mm
4 | 7.8 µg/mL (≈ 21.3 µM) | 31.2 µg/mL (≈ 85.1 µM) | 15.6 µg/mL (≈ 42.6 µM) | 15.6 µg/mL (≈ 42.6 µM) | O=C1C(SCCCCO)=C(SCCCCO)C(=O)c2ccccc21 | 26 mm | 0 mm | 8 mm |  | 0 mm | 6 mm | 0 mm |  | inactive |  | 31 mm | 18 mm | 0 mm | 22 mm
5 | 15.6 µg/mL (≈ 19.6 µM) |  |  |  | O=C1CCSC2=C(SCCC(=O)OCC3(CO1)COC(=O)CCSC1=C(SCCC(=O)OC3)C(=O)c3ccccc3C1=O)C(=O)c1ccccc1C2=O | 0 mm | 0 mm | 0 mm | inactive | 0 mm | 0 mm | 0 mm | inactive | inactive | inactive | 0 mm | 0 mm | 0 mm | 0 mm
